Results: ChEMBL document CHEMBL1268915, “Optimization of a series of dipeptides with a P3 threonine residue as non-covalent inhibitors of the chymotrypsin-like activity of the human 20S proteasome” (Bioorg Med Chem Lett, 2010)
Calls of active or inactive are those of the source. No cut-off for these calls is given here.

target: Prothrombin (Homo sapiens) (UniProt P00734); experiment: Inhibition of human thrombin at 100 uM; settings: not given

SMILES | inhibition
Cc1ccc(CNC(=O)[C@H](CCc2ccccc2)NC(=O)[C@@H](NC(=O)c2ccc(OCc3ccccc3)cc2)[C@@H](C)O)cc1 | Active
CCNC(=O)[C@H](CCc1ccccc1)NC(=O)[C@@H](NC(=O)c1ccc(OCc2ccccc2)cc1)[C@@H](C)O | Active
Cc1ccc(CNC(=O)[C@H](CCc2ccccc2)NC(=O)[C@@H](NCc2ccc(OCc3ccccc3)cc2)[C@@H](C)O)cc1 | Active

test system: not listed separately; experiment: Cytotoxicity against human Calu6 cells assessed as cellular ATP level after 72 hrs by luminescence-based ATPlite assay; format: cell-based, Calu-6; settings: read-out: LC50
Method in brief: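 Calu6 cells, 2000 per well, incubated with compound for 72 h. Viability read as cellular ATP by luminescence (ATPlite). Values are means of at least three independent experiments.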

SMILES | CC50 at 72 h [µM]
Cc1ccc(CNC(=O)[C@H](CCc2ccccc2)NC(=O)[C@@H](NC(=O)c2ccc(OCc3ccccc3)cc2)[C@@H](C)O)cc1 | 0.38
CCNC(=O)[C@H](CCc1ccccc1)NC(=O)[C@@H](NC(=O)c1ccc(OCc2ccccc2)cc1)[C@@H](C)O | 5.1
Cc1ccc(CNC(=O)[C@H](CCc2ccccc2)NC(=O)[C@@H](NCc2ccc(OCc3ccccc3)cc2)[C@@H](C)O)cc1 | 14

organism: Homo sapiens; experiment: Inhibition of human chymotrypsin at 100 uM; settings: not given

SMILES | inhibition
Cc1ccc(CNC(=O)[C@H](CCc2ccccc2)NC(=O)[C@@H](NC(=O)c2ccc(OCc3ccccc3)cc2)[C@@H](C)O)cc1 | Active
CCNC(=O)[C@H](CCc1ccccc1)NC(=O)[C@@H](NC(=O)c1ccc(OCc2ccccc2)cc1)[C@@H](C)O | Active
Cc1ccc(CNC(=O)[C@H](CCc2ccccc2)NC(=O)[C@@H](NCc2ccc(OCc3ccccc3)cc2)[C@@H](C)O)cc1 | Active

test system: not listed separately; experiment: Inhibition of chymotrypsin-like activity of human 20s proteasome beta-1 subunit in human erythrocyte assessed as hydrolysis of Ac-WLA-AMC fluorogenic substrate; settings: not given

SMILES | IC50 [µM]
Cc1ccc(CNC(=O)[C@H](CCc2ccccc2)NC(=O)[C@@H](NC(=O)c2ccc(OCc3ccccc3)cc2)[C@@H](C)O)cc1 | > 20
CCNC(=O)[C@H](CCc1ccccc1)NC(=O)[C@@H](NC(=O)c1ccc(OCc2ccccc2)cc1)[C@@H](C)O | > 20
Cc1ccc(CNC(=O)[C@H](CCc2ccccc2)NC(=O)[C@@H](NCc2ccc(OCc3ccccc3)cc2)[C@@H](C)O)cc1 | > 20

organism: Homo sapiens; experiment: Inhibition of human elastase at 100 uM; settings: not given

SMILES | inhibition
Cc1ccc(CNC(=O)[C@H](CCc2ccccc2)NC(=O)[C@@H](NC(=O)c2ccc(OCc3ccccc3)cc2)[C@@H](C)O)cc1 | Active
CCNC(=O)[C@H](CCc1ccccc1)NC(=O)[C@@H](NC(=O)c1ccc(OCc2ccccc2)cc1)[C@@H](C)O | Active
Cc1ccc(CNC(=O)[C@H](CCc2ccccc2)NC(=O)[C@@H](NCc2ccc(OCc3ccccc3)cc2)[C@@H](C)O)cc1 | Active

target: Cathepsin B (Homo sapiens) (UniProt P07858); experiment: Inhibition of human cathepsin B at 100uM; settings: not given

SMILES | inhibition
Cc1ccc(CNC(=O)[C@H](CCc2ccccc2)NC(=O)[C@@H](NC(=O)c2ccc(OCc3ccccc3)cc2)[C@@H](C)O)cc1 | Active
CCNC(=O)[C@H](CCc1ccccc1)NC(=O)[C@@H](NC(=O)c1ccc(OCc2ccccc2)cc1)[C@@H](C)O | Active
Cc1ccc(CNC(=O)[C@H](CCc2ccccc2)NC(=O)[C@@H](NCc2ccc(OCc3ccccc3)cc2)[C@@H](C)O)cc1 | Active

target: Trypsin (Homo sapiens) (UniProt P07477+P07478+P35030); experiment: Inhibition of human trypsin at 100 uM; format: protein assay; settings: not given

SMILES | inhibition
Cc1ccc(CNC(=O)[C@H](CCc2ccccc2)NC(=O)[C@@H](NC(=O)c2ccc(OCc3ccccc3)cc2)[C@@H](C)O)cc1 | Active
CCNC(=O)[C@H](CCc1ccccc1)NC(=O)[C@@H](NC(=O)c1ccc(OCc2ccccc2)cc1)[C@@H](C)O | Active
Cc1ccc(CNC(=O)[C@H](CCc2ccccc2)NC(=O)[C@@H](NCc2ccc(OCc3ccccc3)cc2)[C@@H](C)O)cc1 | Active

target: Tissue-type plasminogen activator (Homo sapiens) (UniProt P00750); experiment: Inhibition of tissue plasminogen activator at 100 uM; settings: not given
Sequence (P00750 36-562 limits assumed): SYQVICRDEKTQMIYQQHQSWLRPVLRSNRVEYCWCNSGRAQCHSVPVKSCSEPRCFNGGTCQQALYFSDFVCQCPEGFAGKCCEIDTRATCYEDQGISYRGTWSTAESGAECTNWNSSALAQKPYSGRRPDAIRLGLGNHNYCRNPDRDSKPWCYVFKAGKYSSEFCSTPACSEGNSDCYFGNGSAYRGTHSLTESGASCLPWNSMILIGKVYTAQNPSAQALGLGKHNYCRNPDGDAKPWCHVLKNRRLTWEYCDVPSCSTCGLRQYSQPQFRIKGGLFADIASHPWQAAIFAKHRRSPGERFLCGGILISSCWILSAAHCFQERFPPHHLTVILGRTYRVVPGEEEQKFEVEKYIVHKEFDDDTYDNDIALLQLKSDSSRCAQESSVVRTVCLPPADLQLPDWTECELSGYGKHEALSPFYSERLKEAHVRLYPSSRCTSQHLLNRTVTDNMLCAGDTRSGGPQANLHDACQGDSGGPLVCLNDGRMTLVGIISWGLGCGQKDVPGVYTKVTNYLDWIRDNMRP

SMILES | inhibition
Cc1ccc(CNC(=O)[C@H](CCc2ccccc2)NC(=O)[C@@H](NC(=O)c2ccc(OCc3ccccc3)cc2)[C@@H](C)O)cc1 | Active
CCNC(=O)[C@H](CCc1ccccc1)NC(=O)[C@@H](NC(=O)c1ccc(OCc2ccccc2)cc1)[C@@H](C)O | Active
Cc1ccc(CNC(=O)[C@H](CCc2ccccc2)NC(=O)[C@@H](NCc2ccc(OCc3ccccc3)cc2)[C@@H](C)O)cc1 | Active

target: T1, Calpain-1 catalytic subunit (Homo sapiens) (UniProt P07384); experiment: Inhibition of human calpain 1 at 100 uM; settings: not given
T1 sequence (whole entry): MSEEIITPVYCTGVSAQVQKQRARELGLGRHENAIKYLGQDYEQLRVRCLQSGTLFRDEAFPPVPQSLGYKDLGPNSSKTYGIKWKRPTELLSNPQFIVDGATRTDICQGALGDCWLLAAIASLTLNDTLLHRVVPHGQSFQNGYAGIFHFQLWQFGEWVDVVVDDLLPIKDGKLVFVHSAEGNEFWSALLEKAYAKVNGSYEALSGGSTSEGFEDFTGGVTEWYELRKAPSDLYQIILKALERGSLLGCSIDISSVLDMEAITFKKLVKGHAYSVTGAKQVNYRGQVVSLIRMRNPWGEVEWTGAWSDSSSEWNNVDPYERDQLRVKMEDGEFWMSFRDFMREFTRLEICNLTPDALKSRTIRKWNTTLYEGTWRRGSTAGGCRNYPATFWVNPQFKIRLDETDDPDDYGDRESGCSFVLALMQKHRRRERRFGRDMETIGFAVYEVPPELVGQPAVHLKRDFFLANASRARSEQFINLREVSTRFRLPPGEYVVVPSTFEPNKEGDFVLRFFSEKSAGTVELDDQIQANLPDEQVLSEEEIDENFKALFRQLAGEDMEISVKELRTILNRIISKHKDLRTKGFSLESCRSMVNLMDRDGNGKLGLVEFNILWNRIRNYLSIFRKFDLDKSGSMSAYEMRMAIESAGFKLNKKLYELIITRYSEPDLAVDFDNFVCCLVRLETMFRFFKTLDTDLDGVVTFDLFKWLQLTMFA

SMILES | inhibition
Cc1ccc(CNC(=O)[C@H](CCc2ccccc2)NC(=O)[C@@H](NC(=O)c2ccc(OCc3ccccc3)cc2)[C@@H](C)O)cc1 | Active
CCNC(=O)[C@H](CCc1ccccc1)NC(=O)[C@@H](NC(=O)c1ccc(OCc2ccccc2)cc1)[C@@H](C)O | Active
Cc1ccc(CNC(=O)[C@H](CCc2ccccc2)NC(=O)[C@@H](NCc2ccc(OCc3ccccc3)cc2)[C@@H](C)O)cc1 | Active

test system: not listed separately; experiment: (§1) Inhibition of TNF-alpha-induced NF-kappaB activation in human HEK293 cells after 3 hrs by luciferase reporter gene assay; format: cell-based; settings: HEK293, 3 h
Method in brief: (§2)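 NF-κB-luciferase reporter in HEK293 cells (10,000 per well). Cells were pre-incubated with compound for 1 h, then stimulated with 10 ng/ml TNF-α for 3 h with compound still present. IC50 and percentage inhibition were reported as means of at least three independent experiments.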

SMILES | IC50 [µM]
Cc1ccc(CNC(=O)[C@H](CCc2ccccc2)NC(=O)[C@@H](NC(=O)c2ccc(OCc3ccccc3)cc2)[C@@H](C)O)cc1 | 0.12
CCNC(=O)[C@H](CCc1ccccc1)NC(=O)[C@@H](NC(=O)c1ccc(OCc2ccccc2)cc1)[C@@H](C)O | 2.6
Cc1ccc(CNC(=O)[C@H](CCc2ccccc2)NC(=O)[C@@H](NCc2ccc(OCc3ccccc3)cc2)[C@@H](C)O)cc1 | > 50

test system: HEK293; experiment: as §1; format: cell-based; set-up: concentration or dose not given beside the values; settings: dose or concentration not given here; method in brief: as §2

SMILES | inhibition [%]
Cc1ccc(CNC(=O)[C@H](CCc2ccccc2)NC(=O)[C@@H](NC(=O)c2ccc(OCc3ccccc3)cc2)[C@@H](C)O)cc1 | 81
CCNC(=O)[C@H](CCc1ccccc1)NC(=O)[C@@H](NC(=O)c1ccc(OCc2ccccc2)cc1)[C@@H](C)O | 98
Cc1ccc(CNC(=O)[C@H](CCc2ccccc2)NC(=O)[C@@H](NCc2ccc(OCc3ccccc3)cc2)[C@@H](C)O)cc1 | 37

target: T2, Coagulation factor XII (Homo sapiens) (UniProt P00748); experiment: Inhibition of human coagulation factor beta 12a at 100 uM; settings: not given
T2 sequence (whole entry): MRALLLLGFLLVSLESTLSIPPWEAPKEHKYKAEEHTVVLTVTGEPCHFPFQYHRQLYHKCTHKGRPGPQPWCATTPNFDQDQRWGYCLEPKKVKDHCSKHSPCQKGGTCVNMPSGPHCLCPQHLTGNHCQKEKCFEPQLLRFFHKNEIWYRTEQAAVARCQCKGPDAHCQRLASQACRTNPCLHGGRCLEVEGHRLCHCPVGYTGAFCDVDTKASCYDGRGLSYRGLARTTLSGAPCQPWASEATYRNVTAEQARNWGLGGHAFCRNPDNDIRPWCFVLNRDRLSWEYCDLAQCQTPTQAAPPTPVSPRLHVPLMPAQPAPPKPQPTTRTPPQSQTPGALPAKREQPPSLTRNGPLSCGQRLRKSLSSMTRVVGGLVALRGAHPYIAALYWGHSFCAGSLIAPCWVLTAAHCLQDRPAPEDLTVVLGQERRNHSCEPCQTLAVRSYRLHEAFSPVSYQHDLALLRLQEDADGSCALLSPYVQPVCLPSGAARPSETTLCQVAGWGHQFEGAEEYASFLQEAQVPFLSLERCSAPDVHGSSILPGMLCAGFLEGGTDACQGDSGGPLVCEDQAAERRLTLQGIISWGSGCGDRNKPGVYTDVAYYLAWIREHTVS

SMILES | inhibition
Cc1ccc(CNC(=O)[C@H](CCc2ccccc2)NC(=O)[C@@H](NC(=O)c2ccc(OCc3ccccc3)cc2)[C@@H](C)O)cc1 | Active
CCNC(=O)[C@H](CCc1ccccc1)NC(=O)[C@@H](NC(=O)c1ccc(OCc2ccccc2)cc1)[C@@H](C)O | Active
Cc1ccc(CNC(=O)[C@H](CCc2ccccc2)NC(=O)[C@@H](NCc2ccc(OCc3ccccc3)cc2)[C@@H](C)O)cc1 | Active

target: Plasminogen (Homo sapiens) (UniProt P00747); experiment: Inhibition of human plasmin at 100 uM; settings: not given
Sequence (P00747 97-580 limits assumed): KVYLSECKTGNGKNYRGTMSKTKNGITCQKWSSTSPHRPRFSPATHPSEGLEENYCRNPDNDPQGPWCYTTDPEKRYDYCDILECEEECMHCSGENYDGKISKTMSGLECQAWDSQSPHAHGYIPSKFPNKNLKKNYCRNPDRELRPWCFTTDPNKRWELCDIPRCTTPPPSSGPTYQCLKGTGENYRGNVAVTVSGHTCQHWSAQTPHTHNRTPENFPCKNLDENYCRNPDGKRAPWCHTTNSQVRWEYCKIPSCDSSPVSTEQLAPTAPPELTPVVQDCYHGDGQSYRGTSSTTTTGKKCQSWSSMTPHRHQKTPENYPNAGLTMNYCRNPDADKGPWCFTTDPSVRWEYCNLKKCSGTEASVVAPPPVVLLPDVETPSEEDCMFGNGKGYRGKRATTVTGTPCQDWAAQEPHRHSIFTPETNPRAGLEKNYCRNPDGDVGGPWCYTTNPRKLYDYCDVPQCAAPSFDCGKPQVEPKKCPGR
Sequence (P00747 581-810 limits assumed): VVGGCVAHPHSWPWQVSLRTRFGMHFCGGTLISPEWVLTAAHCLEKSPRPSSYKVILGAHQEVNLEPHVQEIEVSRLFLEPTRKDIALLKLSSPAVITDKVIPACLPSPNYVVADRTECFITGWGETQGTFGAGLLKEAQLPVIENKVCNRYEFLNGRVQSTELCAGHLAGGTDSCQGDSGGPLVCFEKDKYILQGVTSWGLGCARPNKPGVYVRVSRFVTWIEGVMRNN

SMILES | inhibition
Cc1ccc(CNC(=O)[C@H](CCc2ccccc2)NC(=O)[C@@H](NC(=O)c2ccc(OCc3ccccc3)cc2)[C@@H](C)O)cc1 | Active
CCNC(=O)[C@H](CCc1ccccc1)NC(=O)[C@@H](NC(=O)c1ccc(OCc2ccccc2)cc1)[C@@H](C)O | Active
Cc1ccc(CNC(=O)[C@H](CCc2ccccc2)NC(=O)[C@@H](NCc2ccc(OCc3ccccc3)cc2)[C@@H](C)O)cc1 | Active

target: Procathepsin L (Homo sapiens) (UniProt P07711); experiment: Inhibition of human cathepsin L at 100uM; settings: not given
Sequence (P07711 114-333 limits assumed): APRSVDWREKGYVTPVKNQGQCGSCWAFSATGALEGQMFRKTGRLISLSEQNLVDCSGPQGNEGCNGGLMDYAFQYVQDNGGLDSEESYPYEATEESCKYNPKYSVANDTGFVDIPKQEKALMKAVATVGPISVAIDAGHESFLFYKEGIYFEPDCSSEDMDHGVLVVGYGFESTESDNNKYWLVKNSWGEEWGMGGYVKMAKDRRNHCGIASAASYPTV

SMILES | inhibition
Cc1ccc(CNC(=O)[C@H](CCc2ccccc2)NC(=O)[C@@H](NC(=O)c2ccc(OCc3ccccc3)cc2)[C@@H](C)O)cc1 | Active
CCNC(=O)[C@H](CCc1ccccc1)NC(=O)[C@@H](NC(=O)c1ccc(OCc2ccccc2)cc1)[C@@H](C)O | Active
Cc1ccc(CNC(=O)[C@H](CCc2ccccc2)NC(=O)[C@@H](NCc2ccc(OCc3ccccc3)cc2)[C@@H](C)O)cc1 | Active

test system: not listed separately; experiment: Inhibition of chymotrypsin-like activity of human 20s proteasome beta2 subunit in human erythrocyte assessed as hydrolysis of Ac-WLA-AMC fluorogenic substrate; settings: not given

SMILES | IC50 [µM]
Cc1ccc(CNC(=O)[C@H](CCc2ccccc2)NC(=O)[C@@H](NC(=O)c2ccc(OCc3ccccc3)cc2)[C@@H](C)O)cc1 | > 20
CCNC(=O)[C@H](CCc1ccccc1)NC(=O)[C@@H](NC(=O)c1ccc(OCc2ccccc2)cc1)[C@@H](C)O | > 20
Cc1ccc(CNC(=O)[C@H](CCc2ccccc2)NC(=O)[C@@H](NCc2ccc(OCc3ccccc3)cc2)[C@@H](C)O)cc1 | > 20

test system: not listed separately; experiment: Inhibition of chymotrypsin-like activity of human 20s proteasome beta5 subunit in human erythrocyte assessed as hydrolysis of Ac-WLA-AMC fluorogenic substrate; settings: not given

SMILES | IC50 [µM]
Cc1ccc(CNC(=O)[C@H](CCc2ccccc2)NC(=O)[C@@H](NC(=O)c2ccc(OCc3ccccc3)cc2)[C@@H](C)O)cc1 | 0.02
CCNC(=O)[C@H](CCc1ccccc1)NC(=O)[C@@H](NC(=O)c1ccc(OCc2ccccc2)cc1)[C@@H](C)O | 0.44
Cc1ccc(CNC(=O)[C@H](CCc2ccccc2)NC(=O)[C@@H](NCc2ccc(OCc3ccccc3)cc2)[C@@H](C)O)cc1 | 3.1
